From PubChem BioAssay
ASAP1 GAP inh: ASAP1 ArfGAP inhibition; 0.19% of 360,000 active; inhibition, % at 16.5 µM; AID 624377; Q9ULH1; ASAP1-stimulated ARF1 GTP hydrolysis, GDP FP detection; in the data active means inhibition above about 25%;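 further: 0% = vehicle with enzyme and substrate and 100% = no enzyme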
Target sequence (Q9ULH1 325-724 limits assumed): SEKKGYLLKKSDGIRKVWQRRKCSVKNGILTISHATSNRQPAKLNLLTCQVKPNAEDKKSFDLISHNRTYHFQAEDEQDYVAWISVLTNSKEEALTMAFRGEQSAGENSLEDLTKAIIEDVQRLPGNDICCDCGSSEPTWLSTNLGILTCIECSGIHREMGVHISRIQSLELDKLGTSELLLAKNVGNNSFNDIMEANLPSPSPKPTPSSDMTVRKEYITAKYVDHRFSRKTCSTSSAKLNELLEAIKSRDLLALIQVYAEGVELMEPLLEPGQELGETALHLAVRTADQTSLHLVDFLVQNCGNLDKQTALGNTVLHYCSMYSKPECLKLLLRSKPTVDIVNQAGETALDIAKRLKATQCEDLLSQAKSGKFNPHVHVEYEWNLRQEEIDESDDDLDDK
IDE cell activ: boosts human insulin-degrading enzyme activity in HEK cells. 0.073% of 340,000 active. FAbeta-B cleavage, fluorescence polarization; 0% vehicle, 100% cell-free pure enzyme wells. P14735. activation, % at 5.96 µM;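 active means activation above the mean of all tested compounds plus 3 SD, set per screening campaign, cut at about 17% in these data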
IDE inh: inhibitors of human insulin-degrading enzyme in cells; P14735; HEK cells, FAbetaB cleavage, fluorescence polarization; inhibition, % at 5.59 µM; 0.41% of 320,000 active;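 active means percent inhibition above the average of all tested compounds plus 3 SD, set per screening campaign, cut at about 16% in these data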;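 further: IDE supplied by intact live HEK cells; FP after avidin binding of uncleaved biotin substrate so inhibition keeps polarization high; 0% = DMSO wells and 100% = 60 µM reference IDE inhibitor Ii1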
PREPL inh: inhibitors of human prolyl oligopeptidase-like enzyme PREPL | Q4J6C6 | recombinant PREPL, fluorescence polarization activity-based probe | inhibition, % at 5.96 µM | 0.68% of 320,000 active | AID 2751; in the data active means inhibition above about 43%;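 further: 0% = enzyme with DMSO and 100% = wells lacking enzyme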
ARFGAP1 inh: inhibits rat ARF GTPase activating protein 1; AID 651572; Arfgap1-stimulated ARF1 GTP hydrolysis, GDP FP detection; inhibition, % at 16.5 µM; 0.26% of 360,000 active;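 active means inhibition above a per-plate limit, mean inhibition of low control wells plus 3 SD, cut at about 25% in these data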;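 further: 0% = DMSO wells with enzyme and 100% = wells lacking Arfgap1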
Target sequence (Q62848 1-136 limits assumed): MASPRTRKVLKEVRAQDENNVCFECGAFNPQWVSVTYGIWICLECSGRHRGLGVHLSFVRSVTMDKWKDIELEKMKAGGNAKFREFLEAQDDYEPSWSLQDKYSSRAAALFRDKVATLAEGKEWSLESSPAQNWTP
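Assay system: purified rat His6-Arfgap1 residues 1-136 (GAP domain); Reagent: human Δ17 ARF1 bound to GTP; Dosing: 16.5 µM single point, 1.26% DMSO; Times: GTP hydrolysis reaction 2 h at 25 °C; Signal: FP, GDP Alexa 633 tracer displaced from anti-GDP antibody, 620/688 nm; Measure: % inhibition from polarization.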
IDE inh confirm: cellular human IDE inhibition, confirmation. inhibition, % at 5.59 µM. 51% of 1,200 active. shares compounds with IDE inh. HEK cells, FAbetaB cleavage, fluorescence polarization;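 active means mean inhibition across triplicate wells above the cutoff set by the earlier primary insulin-degrading enzyme screen, cut at about 16% in these data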;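 further: 0% = DMSO wells and 100% = 60 µM reference IDE inhibitor Ii1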
HEK cytotox: counter-screen for IDE inhibitors: cytotoxicity in HEK cells | inhibition, % at 5.59 µM | HEK293 cytotoxicity, ATP luminescence | 28% of 1,200 active | shares compounds with IDE inh; in the data active means inhibition above about 22%;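 further: 0% = vehicle wells and 100% = reference cytotoxic drug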
* marks the source's active call; other numbers are inactive results; nt = not tested or not shown. In the library only some 1.2% were active in any assay of this set; here they are far more common.

SMILES | ASAP1 GAP inh | IDE cell activ | IDE inh | PREPL inh | ARFGAP1 inh | IDE inh confirm | HEK cytotox
COc1cc(/C=C2\SC(=S)N(Nc3ccccc3)C2=O)ccc1O | -7 | -114 | 128* | -127 | -15 | 142* | 9
Cc1ccc(N(CC(=O)N/N=C/c2cccc(Br)c2)S(C)(=O)=O)cc1 | 0 | -16 | 27* | -29 | 1 | 17* | 6
C=CCNc1nc(N2CCOCC2)c(C#N)c2c1CN(C)CC2 | 4 | -2 | 16* | 13 | -13 | 3 | 12
C[n+]1cc2c3c(ccc2c2ccc4cc5c(cc4c21)OCO5)OCO3 | -4 | nt | nt | nt | -8 | nt | nt
Cc1ccn2c(NC3CCCC3)c(-c3ccncc3)nc2c1 | 5 | -3 | -1 | 2 | 1 | nt | nt
Cc1cc([N+](=O)[O-])cc(C)c1OCC(=O)N/N=C/c1ccc(OC(=O)c2ccccc2)cc1 | 11 | -25 | 20* | 40 | 16 | 6 | 8
O=c1c(Cl)c(NCc2ccccc2Cl)cnn1C12CC3CC(CC(C3)C1)C2 | 3 | -30 | 34* | 4 | -2 | 19* | 40*
COc1cc2ccccc2nn1 | -5 | 3 | -2 | 1 | 18 | nt | nt
Cc1ccc(S(=O)(=O)Nc2ccccc2C(=O)Nc2nc(-c3ccc(F)cc3)cs2)cc1 | 11 | 3 | -3 | 13 | 16 | nt | nt
CCc1ccccc1N(CC(=O)NC1CCCCC1)C(=O)CNC(=O)c1ccco1 | 0 | -2 | 2 | 13 | 11 | nt | nt
Cc1ccccc1-n1nc2c(c1NC(=O)c1cc3ccccc3o1)CS(=O)(=O)C2 | 12 | 1 | -3 | -3 | -1 | nt | nt
Brc1ccc2[nH]c3c(NCc4ccccn4)ncnc3c2c1 | 10 | nt | 64* | 22 | 5 | 38* | 22*
COc1ccccc1-c1ccc(/C=C2\C=CC(=O)O2)o1 | 5 | nt | 29* | 17 | 2 | 39* | 12
COc1ccc2c(Cl)c(C(=O)N/N=C/c3ccc4c(c3)OCO4)sc2c1 | 4 | -2 | -1 | -3 | 6 | nt | nt
C=CCOc1c(Cl)cc(CNc2nccs2)cc1OC | 23 | -8 | 0 | -3 | 14 | nt | nt
N#C/C(=C(/O)CSc1ccccn1)c1nc2ccccc2s1 | -2 | -1 | 30* | 18 | 1 | 5 | 6
CCOc1ccc(-c2c(C(=O)N/N=C/c3ccc(OC)cc3)nnn2-c2nonc2N)cc1 | -7 | 4 | 20* | -12 | -1 | 4 | 7
COc1cc(CC(=O)NCC2CCCCC2)cc(OC)c1OC | -3 | 3 | 7 | -4 | -10 | nt | nt
COCCCNC(=O)C(=O)Nc1cc2c3c(c1)CCC(=O)N3CCC2 | -6 | 4 | 2 | 9 | -5 | nt | nt
S=C(NCc1ccco1)N1CCN(c2nc(-c3ccc(Cl)cc3)cs2)CC1 | 6 | -14 | 22* | 3 | -2 | 5 | 20
CC(C)CC(=O)N1CCN(c2ccc([N+](=O)[O-])c(NCc3ccccc3)c2)CC1 | 2 | 3 | -10 | 9 | -2 | nt | nt
CN(C)C=Nc1c(Br)cc(Br)c2nonc12 | 5 | -31 | 26* | -5 | 7 | 62* | 7
c1ccc2c(c1)[nH]c1c(N3CCOCC3)ncnc12 | -6 | -12 | 18* | -2 | 1 | 8 | 20
COc1cccc(C(=O)Nc2nc(-c3ccc(S(=O)(=O)N4CCOCC4)cc3)cs2)c1 | 0 | -20 | 40* | -8 | 4 | 16 | 58*
O=S(=O)(SC1=NCCN1)c1ccccc1 | 8 | 1 | nt | nt | 3 | nt | nt
SMILES | ASAP1 GAP inh | IDE cell activ | IDE inh | PREPL inh | ARFGAP1 inh | IDE inh confirm | HEK cytotox
CCCCn1c(NC(=S)Nc2ccccc2)nc2ccccc21 | 8 | -12 | 31* | -3 | 2 | 12 | 12
Cc1c(N)cccc1[N+](=O)[O-] | 6 | 4 | 4 | 25 | 4 | nt | nt
O=c1cc(-c2ccc(O)c(-c3c(O)cc(O)c4c(=O)cc(-c5ccc(O)cc5)oc34)c2)oc2cc(O)cc(O)c12 | 1 | 1 | -1 | 41 | 21 | nt | nt
CN1CCN(C2CN(Cc3ccc(F)cc3)S(=O)(=O)C2)CC1 (configuration not stated) | 2 | nt | nt | nt | 0 | nt | nt
N#CC1=C(N)SC(N)=C(C#N)C1c1cccc(O)c1 | -14 | -9 | 20* | 16 | -3 | 6 | 10
COCCCN1C(=O)N(c2ccc(F)cc2)C(=O)C1CC(=O)Nc1ccc(OC)cc1 (configuration not stated) | -8 | 3 | 5 | -4 | 7 | nt | nt
Cn1c(/C=N/NC(=O)c2ccccc2Br)nc2ccccc21 | 4 | -17 | 20* | -122 | -5 | 3 | 17
N#C/C(=C\c1ccc(O)c(O)c1)C(=O)NCCCc1ccccc1 | -14 | -37 | 29* | 18 | -1 | 38* | 14
O=C(C1=NN(c2ccccc2)C2C(=O)N(c3cccc(Cl)c3)C(=O)C12)c1ccccc1 (configuration not stated) | 3 | -23 | 31* | 9 | 11 | 28* | 11
CC(=O)c1ccc(Nc2cnn(C34CC5CC(CC(CC(=O)O)(C5)C3)C4)c(=O)c2Cl)cc1 | -1 | 5 | 1 | 2 | -6 | nt | nt
CC(C)N1CCN(Cc2ccc(-c3ccccc3)cc2)CC1CCO (configuration not stated) | -1 | 5 | 0 | 26 | -6 | nt | nt
CCN(CC)c1ccc(C=C2C(=O)OC3(CCCCC3)OC2=O)cc1 | -2 | -5 | -1 | -39 | 1 | nt | nt
O=C(C1CC(=O)N(c2ccc(F)cc2)C1)N1CCCCCC1 (configuration not stated) | 4 | 2 | -1 | 5 | 5 | nt | nt
COc1cccc(C(=O)Nc2cccc(-c3nnc(-c4ccccc4)o3)c2)c1 | -13 | -12 | 17* | -22 | -1 | 1 | 21
CCCCNC(=O)N1CCN(c2ccnc3cc(Cl)ccc23)CC1 | nt | -18 | 19* | -1 | nt | 11 | 18
Cc1ccc(C(=O)NNC(=O)c2ccccc2)cc1S(=O)(=O)N1CCCCC1 | -7 | -2 | 0 | 4 | -15 | nt | nt
N#Cc1nc(COc2ccccc2)oc1NCCN1CCOCC1 | -2 | 7 | 4 | 6 | -7 | nt | nt
COC(=O)CCC(=O)OC1(C)C(=O)C2=CN(c3ccccc3)C(c3ccc(OC)cc3)=CC2=C(Br)C1=O (configuration not stated) | 6 | 0 | -3 | 30 | 4 | nt | nt
CCN(CC)c1ccc(/C=N/NC(=O)c2cccc(S(=O)(=O)Nc3ccccc3OC)c2)c(O)c1 | 4 | -21 | 33* | 19 | 6 | 35* | 100*
S=C(NCc1ccncc1)Nc1ccc(Cl)c(Cl)c1 | 23 | 0 | 1 | -37 | 5 | nt | nt
O=C(CCCCl)Oc1ccc2cc(-c3ccc4ccccc4n3)c(=O)oc2c1 | -8 | -49 | 37* | -6 | 10 | 52* | 4
Cc1sc2nc(C(C)C)nc(SCC(=O)N3CCN(C(=O)c4ccco4)CC3)c2c1C | 3 | -6 | 1 | 14 | 4 | nt | nt
CC(C)n1c(=O)c2ccccc2n1Cc1cn(Cc2cccnc2)nn1 | 3 | nt | nt | nt | 3 | nt | nt
